Experimental data published in ChEMBL document CHEMBL1157131, “Antibiotic indole sesquiterpene alkaloid from Greenwayodendron suaveolens with a new natural product framework” (2010).
≈ marks a conversion by molar mass, not a printed value. Calls of active or inactive are those of the source. The rule behind the calls is not given here.

What was measured:
Staphylococcus aureus [1] = experiment: Antimicrobial activity against methicillin sensitive Staphylococcus aureus ATCC 25923 after 24 hrs by broth microdilution method; type: functional
In short: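 Overnight culture diluted 1:100 in trypticase soy broth with 0.5% D-glucose and 3% NaCl, grown at 37 °C to OD600 0.4, then diluted 1:10. Compounds in DMSO diluted in medium, tested at a concentration series (3-6 wells per concentration); vancomycin positive control. Incubated 24 h at 37 °C; inhibition from OD600 change versus compound-free control wells.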

Staphylococcus aureus [2] = experiment: Antimicrobial activity against invasive methicillin resistant Staphylococcus aureus isolate 186 expressing virulence gene system including PVL, bsaA and Agr genes after 24 hrs by broth microdilution method; type: functional; settings: isolate 186, 24 h
In short: (§1)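 Clinical S. aureus isolates, first recovered from patient specimens on 5% sheep blood agar, tested by CLSI broth microdilution in cation-adjusted Mueller-Hinton broth. Initial inoculum 10^6 cfu/mL. After overnight incubation at 37 °C, MIC was read as the lowest concentration preventing visible growth. Overnight starter cultures were grown in TSB from frozen glycerol stocks.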

Staphylococcus aureus [3] = experiment: Antimicrobial activity against cutaneous methicillin resistant Staphylococcus aureus isolate 105 expressing virulence gene system including PVL, ACME, bsaB and Agr genes after 24 hrs by broth microdilution method; type: functional; settings: isolate 105, 24 h; in short: as §1
Staphylococcus aureus [4] = experiment: Antimicrobial activity against cutaneous methicillin resistant Staphylococcus aureus isolate 107 expressing virulence gene system including PVL, ACME, bsaB and Agr genes after 24 hrs by broth microdilution method; type: functional; settings: isolate 107, 24 h; in short: as §1
Staphylococcus aureus [5] = experiment: Antimicrobial activity against cutaneous methicillin resistant Staphylococcus aureus isolate 158 expressing virulence gene system including PVL, ACME, bsaB and Agr genes after 24 hrs by broth microdilution method; type: functional; settings: isolate 158, 24 h; in short: as §1
Staphylococcus aureus [6] = experiment: Antimicrobial activity against cutaneous methicillin resistant Staphylococcus aureus isolate 148 expressing virulence gene system including PVL, ACME, bsaB and Agr genes after 24 hrs by broth microdilution method; type: functional; settings: isolate 148, 24 h; in short: as §1
Staphylococcus aureus [7] = experiment: Antimicrobial activity against cutaneous methicillin resistant Staphylococcus aureus isolate 108 expressing virulence gene system including PVL, bsaA and Agr genes after 24 hrs by broth microdilution method; type: functional; settings: isolate 108, 24 h; in short: as §1
Staphylococcus aureus [8] = experiment: Antimicrobial activity against cutaneous methicillin sensitive Staphylococcus aureus isolate 175 expressing virulence gene system including PVL, bsaB and Agr genes after 24 hrs by broth microdilution method; type: functional; settings: isolate 175, 24 h; in short: as §1
Staphylococcus aureus [9] = experiment: Antimicrobial activity against cutaneous methicillin resistant Staphylococcus aureus isolate 106 expressing virulence gene system including PVL, ACME, bsaB and Agr genes after 24 hrs by broth microdilution method; type: functional; settings: isolate 106, 24 h; in short: as §1
Staphylococcus aureus [10] = experiment: Antimicrobial activity against cutaneous methicillin resistant Staphylococcus aureus isolate 111 expressing virulence gene system including PVL, ACME, bsaB and Agr genes after 24 hrs by broth microdilution method; type: functional; settings: isolate 111, 24 h; in short: as §1
Staphylococcus aureus [11] = experiment: Antimicrobial activity against clinical isolates of Staphylococcus aureus after 24 hrs by broth microdilution method
Staphylococcus aureus [12] = experiment: Antimicrobial activity against cutaneous methicillin sensitive Staphylococcus aureus isolate 109 expressing virulence gene system including PVL, bsaB and Agr genes after 24 hrs by broth microdilution method; settings: isolate 109, 24 h
Staphylococcus aureus [13] = experiment: Antimicrobial activity against cutaneous methicillin resistant Staphylococcus aureus isolate 295 expressing virulence gene system bsaB and Agr genes after 24 hrs by broth microdilution method; type: functional; settings: isolate 295, 24 h; in short: as §1
Staphylococcus aureus [14] = experiment: Antimicrobial activity against invasive methicillin resistant Staphylococcus aureus isolate 194 expressing virulence gene system including PVL, ACME, bsaB and Agr genes after 24 hrs by broth microdilution method; type: functional; settings: isolate 194, 24 h; in short: as §1

Row | Structure (SMILES) | MIC (Staphylococcus aureus [1]; ATCC 25923, 24 h) [µg/mL] | MIC (Staphylococcus aureus [1]) | MIC (Staphylococcus aureus [2]) [µg/mL] | MIC (Staphylococcus aureus [3]) [µg/mL] | MIC (Staphylococcus aureus [4]) [µg/mL] | MIC (Staphylococcus aureus [5]) [µg/mL] | MIC (Staphylococcus aureus [6]) [µg/mL] | MIC (Staphylococcus aureus [7]) [µg/mL] | MIC (Staphylococcus aureus [8]) [µg/mL] | MIC (Staphylococcus aureus [9]) [µg/mL] | MIC (Staphylococcus aureus [10]) [µg/mL] | MIC90 (Staphylococcus aureus [11]) [µg/mL] | MIC (Staphylococcus aureus [12]) [µg/mL] | MIC (Staphylococcus aureus [13]) [µg/mL] | MIC (Staphylococcus aureus [14]) [µg/mL]
1 | CC(C)=C1CC[C@@H](C)[C@@](C)(Cc2c[nH]c3ccccc23)[C@@H]1CCCO | 19 (≈ 56 µM) | – | – | – | – | – | – | – | – | – | – | – | – | – | –
2 | COC(=O)CC[C@@H]1C(=C(C)C)CC[C@@H](C)[C@@]1(C)Cc1c[nH]c2ccccc12 | – | inactive | – | – | – | – | – | – | – | – | – | – | – | – | –
3 | C[C@@H]1CCC2=C3[C@H](C[C@H](O)C2(C)C)c2[nH]c4ccccc4c2C[C@@]31C [PENTACYCLINDOLE] | 4 (≈ 11.9 µM) | – | 8 (≈ 23.8 µM) | 8 (≈ 23.8 µM) | 8 (≈ 23.8 µM) | 8 (≈ 23.8 µM) | 8 (≈ 23.8 µM) | 8 (≈ 23.8 µM) | 8 (≈ 23.8 µM) | 8 (≈ 23.8 µM) | 8 (≈ 23.8 µM) | 8 (≈ 23.8 µM) | 8 (≈ 23.8 µM) | – | –
4 | C[C@@H]1CC[C@@H]2C(=CC[C@H](O)C2(C)C)[C@]1(C)Cc1c[nH]c2ccccc12 [POLYALTHENOL] | 4 (≈ 11.9 µM) | – | 4 (≈ 11.9 µM) | 1 (≈ 2.96 µM) | 1 (≈ 2.96 µM) | 4 (≈ 11.9 µM) | 2 (≈ 5.93 µM) | 2 (≈ 5.93 µM) | 4 (≈ 11.9 µM) | 2 (≈ 5.93 µM) | 2 (≈ 5.93 µM) | 4 (≈ 11.9 µM) | 1 (≈ 2.96 µM) | 4 (≈ 11.9 µM) | 2 (≈ 5.93 µM)
